Reference: ChEMBL document CHEMBL5661986, “Discovery of the SMYD3 Inhibitor BAY-6035 Using Thermal Shift Assay (TSA)-Based High-Throughput Screening” (SLAS Discov, 2021)
Values after ≈ are worked out from the molar mass of the structure shown. Active and inactive are the calls of the source. The rule behind the calls is not given here.

Key:
[1] = Kinetic solubility of the compound at pH 6.5; format: physicochemical; details: buffer, read-out: Kinetic_solubility
[2] = biological target: T1, Histone-lysine N-methyltransferase SMYD3 (Homo sapiens) (UniProt Q9H7B4); experiment: Binding affinity to recombinant human SMYD3 expressed in Escherichia coli assessed as change in entropy at 0.3 mM by isothermal titration calorimetry
T1 sequence (whole entry): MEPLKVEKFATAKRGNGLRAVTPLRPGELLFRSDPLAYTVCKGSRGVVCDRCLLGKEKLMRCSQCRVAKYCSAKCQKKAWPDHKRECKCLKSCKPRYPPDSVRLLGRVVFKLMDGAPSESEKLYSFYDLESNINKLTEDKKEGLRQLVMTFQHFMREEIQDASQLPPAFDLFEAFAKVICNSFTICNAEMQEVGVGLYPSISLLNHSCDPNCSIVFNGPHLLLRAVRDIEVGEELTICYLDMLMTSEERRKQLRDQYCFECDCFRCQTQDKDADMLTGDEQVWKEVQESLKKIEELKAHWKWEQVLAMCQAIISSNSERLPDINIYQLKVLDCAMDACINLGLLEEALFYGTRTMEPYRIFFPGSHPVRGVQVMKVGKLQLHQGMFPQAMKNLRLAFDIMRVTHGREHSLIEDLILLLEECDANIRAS
Method in brief: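 Syringe held compound at 0.3 mM in 20 mM HEPES pH 7.4, 150 mM NaCl, 0.005% Tween 20, 2.5% DMSO; eight 4 µL injections at 180 s intervals into SMYD3.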

[3] = biological target: T2, Histone-lysine N-methyltransferase SMYD3 (Homo sapiens, UniProt Q9H7B4); experiment: Binding affinity to biotinylated SMYD3 (unknown origin) assessed as dissociation constant using S-adenosyl-l-methionine as substrate by surface plasmon resonance analysis
T2 sequence (Q9H7B4 whole entry): T1 sequence (whole entry)
Method in brief: (§1)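 Biotinylated SMYD3 (aa 1–428) captured (~4700 RU) on streptavidin chip, empty reference flow cell; 25 °C; running buffer 20 mM HEPES pH 7.4, 150 mM NaCl, 3 mM EDTA, 0.05% Tween-20, 2% DMSO, plus 50 µM SAM. Single-cycle kinetics, five concentrations 25–2000 nM, 60 s contact, 300 s dissociation, 30 µL/min; triplicate.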

[4] = biological target: T1, Histone-lysine N-methyltransferase SMYD3 (Homo sapiens); experiment: Binding affinity to biotinylated SMYD3 (unknown origin) assessed as dissociation rate constant (Koff) using S-adenosyl-l-methionine as substrate by surface plasmon resonance analysis; method in brief: as §1
[5] = biological target: DNA (cytosine-5)-methyltransferase 1 (Homo sapiens) (UniProt P26358); experiment: Inhibition of DNMT1 (unknown origin)
[6] = biological target: DNMT3B-DNMT3L complex (Homo sapiens) (UniProt Q9UBC3+Q9UJW3); experiment: Inhibition of DNMT3B/DNMT3L (unknown origin); format: protein-complex assay
[7] = biological target: Histone acetyltransferase p300 (Homo sapiens) (UniProt Q09472); experiment: Inhibition of EP300 (unknown origin)
[8] = biological target: Histone-lysine N-methyltransferase 2A (Homo sapiens) (UniProt Q03164); experiment: Inhibition of MLL1 (unknown origin)
[9] = biological target: Histone-lysine N-methyltransferase, H3 lysine-36 specific (Homo sapiens) (UniProt Q96L73); experiment: Inhibition of NSD1 (unknown origin)
[10] = biological target: Histone-lysine N-methyltransferase NSD2 (Homo sapiens) (UniProt O96028); experiment: Inhibition of NSD2 (unknown origin)
Homo sapiens = species on record: Homo sapiens; experiment: Inhibition of PRC2 (unknown origin)
[11] = biological target: Protein arginine N-methyltransferase 1 (Homo sapiens) (UniProt Q99873); experiment: Inhibition of PRMT1 (unknown origin)
[12] = biological target: Histone-arginine methyltransferase CARM1 (Homo sapiens) (UniProt Q86X55); experiment: Inhibition of PRMT4 (unknown origin)
[13] = biological target: Protein arginine N-methyltransferase 7 (Homo sapiens) (UniProt Q9NVM4); experiment: Inhibition of PRMT7 (unknown origin)
[14] = biological target: Protein arginine N-methyltransferase 9 (Homo sapiens) (UniProt Q6P2P2); experiment: Inhibition of PRMT9 (unknown origin)
[15] = biological target: Histone-lysine N-methyltransferase SETD7 (Homo sapiens) (UniProt Q8WTS6); experiment: Inhibition of SETD7 (unknown origin)
[16] = biological target: Histone-lysine N-methyltransferase SETDB1 (Homo sapiens) (UniProt Q15047); experiment: Inhibition of SETDB1 (unknown origin)
[17] = biological target: Mitotic checkpoint serine/threonine-protein kinase BUB1 (Homo sapiens, UniProt O43683); experiment: Inhibition of Bub1 (unknown origin) in presence of ATP
[18] = biological target: Cyclin-dependent kinase 13 (Homo sapiens, UniProt Q14004); experiment: Inhibition of CDK13 (unknown origin) by using c-myc peptide as substrate in presence of ATP
[19] = biological target: Casein kinase I isoform alpha (Homo sapiens, UniProt P48729); experiment: Inhibition of CSNK1A1 (unknown origin)
[20] = biological target: Receptor-type tyrosine-protein kinase FLT3 (Homo sapiens, UniProt P36888); experiment: Inhibition of FLT3 (unknown origin)
[21] = biological target: Glycogen synthase kinase-3 beta (Homo sapiens, UniProt P49841); experiment: Inhibition of GSK-3-beta (unknown origin) by HTRF assay
[22] = biological target: Phosphatidylinositol 5-phosphate 4-kinase type-2 alpha (Homo sapiens, UniProt P48426); experiment: Inhibition of human PIP4K2A
[23] = biological target: Interleukin-1 receptor-associated kinase 4 (Homo sapiens, UniProt Q9NWZ3); experiment: Inhibition of IRAK4 (unknown origin) in BGG-buffer in presence of ATP
[24] = biological target: Serine/threonine-protein kinase 4 (Homo sapiens, UniProt Q13043); experiment: Inhibition of MST1 (unknown origin)
[25] = biological target: Diacylglycerol kinase alpha (Mus musculus, UniProt O88673); experiment: Inhibition of mouse DGK alpha by ADP-Glo assay
[26] = biological target: Ribosomal protein S6 kinase alpha-6 (Homo sapiens, UniProt Q9UK32); experiment: Inhibition of RSK4 (unknown origin)
[27] = biological target: Serine/threonine-protein kinase TBK1 (Homo sapiens, UniProt Q9UHD2); experiment: Inhibition of TBK1 (unknown origin) in presence of ATP by HTRF assay
COLO-679 = experiment: Antiproliferative activity against human COLO-679 cells assessed as inhibition of cell viability measured for 3 to 5 days by alamar blue staining based assay; format: functional
Hs746T = experiment: Antiproliferative activity against human Hs746T cells assessed as inhibition of cell viability measured for 3 to 5 days by alamar blue staining based assay; format: functional
SUD4 = experiment: Antiproliferative activity against human SU-DHL-4 cells assessed as inhibition of cell viability measured for 3 to 5 days by alamar blue staining based assay; format: functional
[28] = biological target: T1, Histone-lysine N-methyltransferase SMYD3 (Homo sapiens); details: dose 120.0 µM

Histone-lysine N-methyltransferase NSD2 (Homo sapiens), sequence (O96028 whole entry): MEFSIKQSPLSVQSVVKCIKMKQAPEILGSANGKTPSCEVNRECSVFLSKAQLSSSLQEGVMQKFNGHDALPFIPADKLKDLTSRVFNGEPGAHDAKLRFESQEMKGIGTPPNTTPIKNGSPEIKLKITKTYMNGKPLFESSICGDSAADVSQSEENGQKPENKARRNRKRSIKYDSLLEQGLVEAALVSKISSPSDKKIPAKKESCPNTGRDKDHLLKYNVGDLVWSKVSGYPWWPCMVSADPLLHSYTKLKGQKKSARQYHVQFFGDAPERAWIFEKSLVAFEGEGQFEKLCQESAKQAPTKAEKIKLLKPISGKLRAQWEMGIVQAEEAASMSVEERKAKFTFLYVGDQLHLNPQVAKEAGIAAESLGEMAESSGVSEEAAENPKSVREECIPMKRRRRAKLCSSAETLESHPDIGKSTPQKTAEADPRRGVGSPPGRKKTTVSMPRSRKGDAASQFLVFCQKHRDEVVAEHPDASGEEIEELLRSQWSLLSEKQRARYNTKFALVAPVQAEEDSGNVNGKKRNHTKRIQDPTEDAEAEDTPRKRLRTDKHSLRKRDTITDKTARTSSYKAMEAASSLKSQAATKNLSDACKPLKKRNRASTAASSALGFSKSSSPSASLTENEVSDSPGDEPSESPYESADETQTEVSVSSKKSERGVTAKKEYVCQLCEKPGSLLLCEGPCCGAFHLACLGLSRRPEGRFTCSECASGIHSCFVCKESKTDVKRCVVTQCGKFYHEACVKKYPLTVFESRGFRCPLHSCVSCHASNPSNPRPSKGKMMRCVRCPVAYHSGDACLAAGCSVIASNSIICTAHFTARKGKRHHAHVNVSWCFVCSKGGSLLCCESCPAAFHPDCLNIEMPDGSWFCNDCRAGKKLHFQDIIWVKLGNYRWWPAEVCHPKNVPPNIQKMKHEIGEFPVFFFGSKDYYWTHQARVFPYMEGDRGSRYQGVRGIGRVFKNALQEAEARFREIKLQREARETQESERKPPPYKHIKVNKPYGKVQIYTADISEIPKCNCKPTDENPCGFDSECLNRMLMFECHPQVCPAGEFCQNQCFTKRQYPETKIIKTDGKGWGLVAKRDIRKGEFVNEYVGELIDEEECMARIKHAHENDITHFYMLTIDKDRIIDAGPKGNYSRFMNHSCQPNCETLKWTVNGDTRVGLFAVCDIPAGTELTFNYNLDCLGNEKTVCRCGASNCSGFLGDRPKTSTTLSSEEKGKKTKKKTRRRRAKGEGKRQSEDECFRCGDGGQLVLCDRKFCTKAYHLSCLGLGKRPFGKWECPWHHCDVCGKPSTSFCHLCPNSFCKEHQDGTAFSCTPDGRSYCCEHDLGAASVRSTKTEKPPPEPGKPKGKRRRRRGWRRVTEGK
Cyclin-dependent kinase 13, sequence (Q14004 whole entry, canonical isoform): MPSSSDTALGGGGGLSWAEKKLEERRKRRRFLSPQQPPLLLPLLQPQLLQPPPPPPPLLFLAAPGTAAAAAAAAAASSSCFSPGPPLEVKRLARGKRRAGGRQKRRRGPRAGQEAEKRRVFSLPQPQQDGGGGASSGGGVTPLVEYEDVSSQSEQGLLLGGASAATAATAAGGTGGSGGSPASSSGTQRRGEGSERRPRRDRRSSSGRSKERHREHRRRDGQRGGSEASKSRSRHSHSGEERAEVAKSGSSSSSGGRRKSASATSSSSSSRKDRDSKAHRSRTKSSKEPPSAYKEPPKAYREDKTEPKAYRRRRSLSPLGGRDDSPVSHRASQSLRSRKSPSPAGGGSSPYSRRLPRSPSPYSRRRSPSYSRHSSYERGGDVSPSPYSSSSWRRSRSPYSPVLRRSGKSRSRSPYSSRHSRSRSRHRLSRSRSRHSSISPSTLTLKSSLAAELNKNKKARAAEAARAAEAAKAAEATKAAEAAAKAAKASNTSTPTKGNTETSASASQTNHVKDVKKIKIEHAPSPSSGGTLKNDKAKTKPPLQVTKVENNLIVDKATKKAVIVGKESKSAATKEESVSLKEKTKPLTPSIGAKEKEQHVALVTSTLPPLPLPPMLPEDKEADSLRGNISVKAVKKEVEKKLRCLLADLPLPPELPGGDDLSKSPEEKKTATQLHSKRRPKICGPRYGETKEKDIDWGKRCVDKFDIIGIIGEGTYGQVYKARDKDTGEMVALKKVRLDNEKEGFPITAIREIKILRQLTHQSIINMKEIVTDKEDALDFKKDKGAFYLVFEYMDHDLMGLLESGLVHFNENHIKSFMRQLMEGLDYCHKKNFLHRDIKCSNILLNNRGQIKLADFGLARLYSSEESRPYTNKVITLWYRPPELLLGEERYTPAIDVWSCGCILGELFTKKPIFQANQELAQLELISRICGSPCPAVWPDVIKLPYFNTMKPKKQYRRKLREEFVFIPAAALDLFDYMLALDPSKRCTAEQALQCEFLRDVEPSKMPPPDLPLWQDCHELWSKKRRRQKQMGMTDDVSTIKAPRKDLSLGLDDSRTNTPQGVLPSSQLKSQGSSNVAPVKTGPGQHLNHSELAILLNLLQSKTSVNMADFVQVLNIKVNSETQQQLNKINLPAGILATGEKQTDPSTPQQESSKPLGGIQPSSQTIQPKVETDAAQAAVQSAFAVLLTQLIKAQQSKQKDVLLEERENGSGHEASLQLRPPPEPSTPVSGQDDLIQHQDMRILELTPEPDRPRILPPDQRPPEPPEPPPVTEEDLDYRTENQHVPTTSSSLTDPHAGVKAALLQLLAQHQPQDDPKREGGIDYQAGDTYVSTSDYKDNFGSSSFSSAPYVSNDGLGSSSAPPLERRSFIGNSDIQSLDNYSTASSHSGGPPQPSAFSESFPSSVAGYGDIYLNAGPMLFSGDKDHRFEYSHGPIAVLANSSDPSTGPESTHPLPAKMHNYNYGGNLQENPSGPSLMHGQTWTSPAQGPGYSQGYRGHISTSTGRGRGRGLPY
DNMT3B-DNMT3L complex (Homo sapiens), sequence (Q9UJW3 whole entry, looked up, other chains not shown): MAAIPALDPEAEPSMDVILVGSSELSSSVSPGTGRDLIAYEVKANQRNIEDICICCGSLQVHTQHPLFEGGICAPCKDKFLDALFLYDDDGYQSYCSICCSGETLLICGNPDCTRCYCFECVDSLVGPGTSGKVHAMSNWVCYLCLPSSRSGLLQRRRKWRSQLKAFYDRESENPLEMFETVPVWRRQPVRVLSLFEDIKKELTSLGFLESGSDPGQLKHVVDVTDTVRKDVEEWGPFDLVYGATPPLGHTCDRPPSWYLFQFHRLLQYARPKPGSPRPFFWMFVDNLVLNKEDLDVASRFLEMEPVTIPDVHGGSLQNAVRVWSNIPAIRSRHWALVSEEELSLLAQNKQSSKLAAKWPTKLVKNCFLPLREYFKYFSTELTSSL
Protein arginine N-methyltransferase 9 (Homo sapiens), sequence (Q6P2P2 whole entry): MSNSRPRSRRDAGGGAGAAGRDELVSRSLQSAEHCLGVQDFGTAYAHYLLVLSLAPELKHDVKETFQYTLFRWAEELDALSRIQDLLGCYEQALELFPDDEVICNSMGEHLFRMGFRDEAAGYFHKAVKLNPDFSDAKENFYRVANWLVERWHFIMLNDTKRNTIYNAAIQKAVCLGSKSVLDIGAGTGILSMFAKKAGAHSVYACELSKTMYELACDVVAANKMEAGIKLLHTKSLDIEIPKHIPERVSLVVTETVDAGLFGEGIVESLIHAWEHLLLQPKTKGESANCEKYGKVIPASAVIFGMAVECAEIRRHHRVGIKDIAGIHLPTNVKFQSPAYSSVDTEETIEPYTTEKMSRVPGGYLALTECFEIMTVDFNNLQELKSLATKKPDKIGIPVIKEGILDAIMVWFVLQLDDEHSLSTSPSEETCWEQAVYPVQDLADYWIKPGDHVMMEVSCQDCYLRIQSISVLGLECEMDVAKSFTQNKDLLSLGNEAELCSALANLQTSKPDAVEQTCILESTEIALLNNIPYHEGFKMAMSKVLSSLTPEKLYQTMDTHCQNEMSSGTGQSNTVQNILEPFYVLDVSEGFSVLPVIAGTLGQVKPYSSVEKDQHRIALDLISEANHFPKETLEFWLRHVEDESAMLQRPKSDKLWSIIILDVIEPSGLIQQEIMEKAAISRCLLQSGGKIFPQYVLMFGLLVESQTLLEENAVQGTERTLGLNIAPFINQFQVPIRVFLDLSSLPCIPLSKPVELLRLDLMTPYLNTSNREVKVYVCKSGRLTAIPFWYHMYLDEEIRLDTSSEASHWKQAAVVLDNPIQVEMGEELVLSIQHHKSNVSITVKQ
Diacylglycerol kinase alpha, sequence (O88673 whole entry): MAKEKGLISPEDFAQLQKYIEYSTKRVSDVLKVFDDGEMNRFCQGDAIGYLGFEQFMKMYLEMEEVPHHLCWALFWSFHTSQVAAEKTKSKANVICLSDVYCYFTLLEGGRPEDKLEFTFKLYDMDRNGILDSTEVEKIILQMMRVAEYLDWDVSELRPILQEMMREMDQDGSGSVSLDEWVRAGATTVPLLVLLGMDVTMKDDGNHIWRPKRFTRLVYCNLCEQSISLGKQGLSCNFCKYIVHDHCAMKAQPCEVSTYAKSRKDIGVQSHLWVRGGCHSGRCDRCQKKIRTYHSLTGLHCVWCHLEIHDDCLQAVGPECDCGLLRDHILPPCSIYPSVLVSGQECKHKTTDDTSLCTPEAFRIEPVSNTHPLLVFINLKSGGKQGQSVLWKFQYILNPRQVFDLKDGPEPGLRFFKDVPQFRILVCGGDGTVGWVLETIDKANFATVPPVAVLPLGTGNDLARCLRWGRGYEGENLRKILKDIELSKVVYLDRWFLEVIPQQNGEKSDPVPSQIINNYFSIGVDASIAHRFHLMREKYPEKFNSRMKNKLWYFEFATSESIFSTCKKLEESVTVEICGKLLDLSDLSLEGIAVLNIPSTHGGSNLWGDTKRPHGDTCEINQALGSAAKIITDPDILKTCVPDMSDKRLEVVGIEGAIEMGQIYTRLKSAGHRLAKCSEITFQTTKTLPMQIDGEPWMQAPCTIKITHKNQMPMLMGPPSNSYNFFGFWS

SMILES: C[C@H]1CC(=O)Nc2cc(C(=O)NCCC3CC3)ccc2N1C(=O)N1CC2CC2C1 (stereo partly drawn)
- solubility kinetic [1]: 363 µg/mL (≈ 915 µM)
- -TdeltaS [2]: -5 kcal/mol
- deltaS [2]: 17 cal/mol.K
- Kd [3]: 0.097 µM
- Kdiss [4]: 3 10^-2/s
- inhibition [5]: inactive
- inhibition [6]: inactive
- inhibition [7]: inactive
- inhibition [8]: inactive
- inhibition [9]: inactive
- inhibition [10]: inactive
- inhibition (Homo sapiens): inactive
- inhibition [11]: inactive
- inhibition [12]: inactive
- inhibition [13]: inactive
- inhibition [14]: inactive
- inhibition [15]: inactive
- inhibition [16]: inactive
- IC50 [17]: > 20 µM
- IC50 [18]: > 20 µM
- IC50 [19]: > 20 µM
- IC50 [20]: > 20 µM
- IC50 [21]: > 20 µM
- IC50 [22]: > 20 µM
- IC50 [23]: > 20 µM
- IC50 [24]: > 20 µM
- IC50 [25]: > 20 µM
- IC50 [26]: > 20 µM
- IC50 [27]: > 20 µM
- IC50 (COLO-679): > 10 µM
- IC50 (Hs746T): > 10 µM
- IC50 (SUD4): > 10 µM
- deltaTm [28]: 8.34 K
